Measurements taken from ChEMBL document CHEMBL5661970 (Cancer Res, 2006).
The source made the active and inactive calls. The calls are words filed in the database; no cut-off is given here.

Columns and labels:
[1] = Apparent oral clearance in F344/N JcL-rnu athymic rat at 0.2 mg/kg, po measured upto 72 hrs by HPLC-MS/MS analysis; assay type: ADME, organism-based; conditions: in vivo
Procedure, shortened: (§1)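 Female F344/N JcL-rnu rats, four per group, single p.o. dose suspended in 0.5% methyl cellulose. Tail-vein blood sampled at set times to 72 h. Serum spiked with internal standard, deproteinated with acetonitrile, analysed by HPLC-MS/MS. Parameters derived by noncompartmental analysis.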

HUVEC = assay: Inhibition of cell migration in VEGF-induced serum-starved human HUVEC cells at >= 10 nmol/L incubated for 22 hrs by calcein AM staining based fluorescence plate reader analysis; assay type: functional
Procedure, shortened: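 HUVECs starved 5 h in EBM-2 with 0.1% BSA, placed in upper chamber of microchamber plate; lower chamber held 10 ng/mL VEGF, 0.1% FBS, 0.1% BSA. Compound in both chambers. After 22 h, migrated cells stained with 4 μg/mL calcein AM, read at 485/530 nm; 100%/0% set with/without VEGF in 0.1% DMSO; n = 10.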

[2] = Half life in F344/N JcL-rnu athymic rat at 0.2 mg/kg, po measured upto 72 hrs by HPLC-MS/MS analysis; assay type: ADME, organism-based; conditions: in vivo; procedure, shortened: as §1
[3] = Half life in F344/N JcL-rnu athymic rat at 0.04 mg/kg, po measured upto 72 hrs by HPLC-MS/MS analysis; assay type: ADME, organism-based; conditions: in vivo; procedure, shortened: as §1
[4] = Apparent oral clearance in F344/N JcL-rnu athymic rat at 1 mg/kg, po measured upto 72 hrs by HPLC-MS/MS analysis; assay type: ADME, organism-based; conditions: in vivo; procedure, shortened: as §1
[5] = target: Fibroblast growth factor receptor 4 (Homo sapiens, UniProt P22455); assay: Inhibition of FGFR-4 (unknown origin) in presence of ATP
[6] = target: Platelet-derived growth factor receptor beta (Homo sapiens, UniProt P09619); assay: Inhibition of PDGFR-beta phosphorylation in serum starved human NHDF cells incubated for 1 hr by immunoblotting analysis; assay type: cell-based
Procedure, shortened: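 Cells starved overnight in basic medium with 0.5% FBS, incubated 1 h with compound or 0.1% DMSO, then stimulated with human recombinant ligand for 5 min at 37°C. Lysates immunoprecipitated with receptor antibody and immunoblotted for phosphotyrosine. IC50 from nonlinear regression of percentage inhibition (n = 4).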

[7] = Cmax in F344/N JcL-rnu athymic rat at 5 mg/kg, po measured upto 72 hrs by HPLC-MS/MS analysis; assay type: ADME, organism-based; conditions: in vivo; procedure, shortened: as §1
ZR-75-1 [8] = assay: Antitumor activity against human ZR-75-1 cells xenografted in gamma-irradiation induced RH-rnu/rnu athymic rat assessed as tumor growth inhibition at 1.0 mg/kg, po administered once daily for 2 weeks and measured on day 14 relative to control; assay type: functional; conditions: ZR-75-1, light or radiation study, 336 h, read-out: TGI
Calu-6 [9] = assay: Antitumor activity against human Calu-6 cells xenografted in RH-rnu/rnu athymic rat assessed as larger enclosed median lumen area by the halos in tumor by measuring vessel diameter at 1 mg/kg, po administered for 14 days by H33342 dye based fluorescence microscopic analysis; assay type: functional; conditions: time 14 day
Procedure, shortened: (§2)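 Calu-6 tumor-bearing athymic rats, three per group, received oral drug at 0.2 or 1 mg/kg or vehicle on days 0-13. They were killed 1 min after i.v. H33342 at 20 mg/kg on day 13. 10 µm cryosections were cut from five tumor levels at least 200 µm apart and examined under UV epifluorescence. The major axis of fluorescent halos around vessels was measured by image analysis, with a Mann-Whitney test.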

[10] = target: Mitogen-activated protein kinase 3 (Homo sapiens, UniProt P27361); assay: Inhibition of ERK1 phosphorylation in EGF-stimulated serum-starved human HUVEC cells by immunoblotting analysis; assay type: cell-based
Calu-6 [11] = assay: Antitumor activity against human Calu-6 cells xenografted in RH-rnu/rnu athymic rat assessed as increased pericyte coverage at 0.2 mg/kg, po administered for 14 days by immunofluorescence staining analysis relative to control; assay type: functional; conditions: time 14 day
Procedure, shortened: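 Calu-6 xenografted athymic rats were randomized at 273-275 mm3 and dosed orally for 2 weeks. Paraffin sections were double-stained with anti-CD31 and Cy3-anti-α-smooth muscle actin. Pericyte-associated endothelial cells were counted in six fields per tumor, with six tumors per group and Dunnett's test.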

Calu-6 [12] = assay: Antitumor activity against human Calu-6 cells xenografted in RH-rnu/rnu athymic rat assessed as increased ratio of enlarged vessels with >100 uM diameter in tumor at 1 mg/kg, po administered for 14 days by H33342 dye based fluorescence microscopic analysis relative to control; assay type: functional; conditions: time 14 day; procedure, shortened: as §2
SK-OV-3 = assay: Antitumor activity against human SK-OV-3 cells xenografted in gamma-irradiation induced RH-rnu/rnu athymic rat assessed as tumor growth inhibition at 1.0 mg/kg, po administered once daily for 2 weeks and measured on day 14 relative to control; assay type: functional; conditions: SK-OV-3, light or radiation study, 336 h, read-out: TGI
[13] = target: Insulin-like growth factor 1 receptor (Homo sapiens, UniProt P08069); assay: Inhibition of IGF-1R (unknown origin) in presence of ATP
Procedure, shortened: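 Cell-free kinase assay using recombinant tyrosine kinases with 1 μmol/L ATP, run in quadruplicate. IC50 values determined.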

ZR-75-1 [14] = assay: Antitumor activity against human ZR-75-1 cells xenografted in gamma-irradiation induced RH-rnu/rnu athymic rat assessed as tumor growth inhibition at 0.2 mg/kg, po administered once daily for 2 weeks and measured on day 14 relative to control; assay type: functional; conditions: ZR-75-1, light or radiation study, 336 h, read-out: TGI
A549 = assay: Antitumor activity against human A549 cells xenografted in F344/N Jcl-rnu athymic rat assessed as reduction in number of CD31-positive cells in viable regions of tumor at 0.04 mg/kg, po administered once daily for 7 days by immunofluorescence staining analysis relative to control; conditions: time 7 day
[15] = Tmax in F344/N JcL-rnu athymic rat at 5 mg/kg, po measured upto 72 hrs by HPLC-MS/MS analysis; assay type: ADME, organism-based; conditions: in vivo; procedure, shortened: as §1
[16] = Cmax in F344/N JcL-rnu athymic rat at 0.04 mg/kg, po measured upto 72 hrs by HPLC-MS/MS analysis; assay type: ADME, organism-based; conditions: in vivo; procedure, shortened: as §1
Calu-6 [17] = assay: Antitumor activity against human Calu-6 cells xenografted in RH-rnu/rnu athymic rat assessed as tumor growth inhibition at 0.2 mg/kg, po administered once daily for 6 to 21 days by DCE-MRI analysis; conditions: time 6-21 day
PC-3 = assay: Antitumor activity against human PC-3 cells xenografted in gamma-irradiation induced RH-rnu/rnu athymic rat assessed as tumor growth inhibition at 0.2 mg/kg, po administered once daily for 2 weeks and measured on day 14 relative to control; assay type: functional; conditions: PC-3, light or radiation study, 336 h, read-out: TGI
[18] = AUC (0-infinity) in F344/N JcL-rnu athymic rat at 0.2 mg/kg, po measured upto 72 hrs by HPLC-MS/MS analysis; assay type: ADME, organism-based; conditions: in vivo
Procedure, shortened: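 Female athymic rats, four per group, given a single oral dose suspended in 0.5% methyl cellulose in water. Tail-vein blood was drawn at set times up to 72 h. Serum was spiked with internal standard, deproteinated with acetonitrile and analysed by HPLC-MS/MS. AUCinf came from noncompartmental analysis.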

[19] = Tmax in F344/N JcL-rnu athymic rat at 0.2 mg/kg, po measured upto 72 hrs by HPLC-MS/MS analysis; assay type: ADME, organism-based; conditions: in vivo; procedure, shortened: as §1
Calu-6 [20] = assay: Antitumor activity against human Calu-6 cells xenografted in RH-rnu/rnu athymic rat assessed as decreased microvessel density at 0.2 mg/kg, po administered for 14 days by immunofluorescence staining analysis relative to control; assay type: functional; set-up: scale not given: the % may be the effect or the level left; conditions: time 14 day

Fibroblast growth factor receptor 4, sequence (P22455 whole entry): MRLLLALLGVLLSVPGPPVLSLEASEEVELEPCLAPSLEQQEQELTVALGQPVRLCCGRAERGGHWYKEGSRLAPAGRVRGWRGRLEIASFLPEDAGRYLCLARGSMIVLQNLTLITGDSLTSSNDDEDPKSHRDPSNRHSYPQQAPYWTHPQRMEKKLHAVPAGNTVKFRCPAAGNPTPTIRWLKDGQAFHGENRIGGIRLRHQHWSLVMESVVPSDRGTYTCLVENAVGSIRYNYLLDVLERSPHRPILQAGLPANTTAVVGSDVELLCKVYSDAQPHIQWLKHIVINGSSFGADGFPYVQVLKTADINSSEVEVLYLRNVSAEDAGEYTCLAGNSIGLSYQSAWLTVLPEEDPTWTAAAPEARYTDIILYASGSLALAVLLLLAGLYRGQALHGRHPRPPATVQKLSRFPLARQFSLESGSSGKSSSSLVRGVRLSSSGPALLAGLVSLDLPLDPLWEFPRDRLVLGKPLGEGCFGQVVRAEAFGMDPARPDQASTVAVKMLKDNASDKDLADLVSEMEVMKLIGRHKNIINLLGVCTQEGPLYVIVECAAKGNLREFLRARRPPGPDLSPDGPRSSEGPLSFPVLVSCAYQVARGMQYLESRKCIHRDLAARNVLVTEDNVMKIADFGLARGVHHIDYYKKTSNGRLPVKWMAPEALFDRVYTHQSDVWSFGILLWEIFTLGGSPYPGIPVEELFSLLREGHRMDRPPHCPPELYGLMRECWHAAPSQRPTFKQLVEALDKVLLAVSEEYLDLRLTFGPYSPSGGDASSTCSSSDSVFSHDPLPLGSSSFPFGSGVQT
Mitogen-activated protein kinase 3, sequence (P27361 whole entry): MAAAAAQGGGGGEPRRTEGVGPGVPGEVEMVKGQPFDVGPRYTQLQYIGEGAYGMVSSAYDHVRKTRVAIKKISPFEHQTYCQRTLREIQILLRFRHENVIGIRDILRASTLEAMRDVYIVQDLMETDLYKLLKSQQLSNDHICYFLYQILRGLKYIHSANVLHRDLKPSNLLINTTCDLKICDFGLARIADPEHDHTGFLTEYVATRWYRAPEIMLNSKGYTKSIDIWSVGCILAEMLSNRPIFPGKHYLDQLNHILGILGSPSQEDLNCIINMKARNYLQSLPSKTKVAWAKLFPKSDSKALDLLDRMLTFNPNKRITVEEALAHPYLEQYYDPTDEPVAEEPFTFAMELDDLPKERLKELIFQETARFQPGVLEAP
Insulin-like growth factor 1 receptor, sequence (P08069 31-736 limits assumed): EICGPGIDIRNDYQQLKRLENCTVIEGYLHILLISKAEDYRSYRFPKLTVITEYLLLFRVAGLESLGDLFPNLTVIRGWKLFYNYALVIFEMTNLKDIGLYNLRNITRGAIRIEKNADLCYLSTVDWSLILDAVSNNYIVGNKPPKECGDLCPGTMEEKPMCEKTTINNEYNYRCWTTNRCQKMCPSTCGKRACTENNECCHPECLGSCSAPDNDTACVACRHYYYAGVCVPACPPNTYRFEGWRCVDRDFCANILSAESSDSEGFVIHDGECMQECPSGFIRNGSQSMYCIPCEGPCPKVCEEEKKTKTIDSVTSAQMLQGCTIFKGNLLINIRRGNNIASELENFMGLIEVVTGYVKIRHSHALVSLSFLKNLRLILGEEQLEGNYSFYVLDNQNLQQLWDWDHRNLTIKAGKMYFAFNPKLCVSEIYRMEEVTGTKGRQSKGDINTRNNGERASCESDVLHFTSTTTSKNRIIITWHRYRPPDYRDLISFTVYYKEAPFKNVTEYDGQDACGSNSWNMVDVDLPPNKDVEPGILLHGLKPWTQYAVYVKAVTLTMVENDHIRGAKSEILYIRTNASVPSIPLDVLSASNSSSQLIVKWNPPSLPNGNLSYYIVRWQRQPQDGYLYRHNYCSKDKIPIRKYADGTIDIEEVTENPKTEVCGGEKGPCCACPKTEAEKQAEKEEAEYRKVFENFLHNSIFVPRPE
Insulin-like growth factor 1 receptor, sequence (P08069 741-1367 limits assumed): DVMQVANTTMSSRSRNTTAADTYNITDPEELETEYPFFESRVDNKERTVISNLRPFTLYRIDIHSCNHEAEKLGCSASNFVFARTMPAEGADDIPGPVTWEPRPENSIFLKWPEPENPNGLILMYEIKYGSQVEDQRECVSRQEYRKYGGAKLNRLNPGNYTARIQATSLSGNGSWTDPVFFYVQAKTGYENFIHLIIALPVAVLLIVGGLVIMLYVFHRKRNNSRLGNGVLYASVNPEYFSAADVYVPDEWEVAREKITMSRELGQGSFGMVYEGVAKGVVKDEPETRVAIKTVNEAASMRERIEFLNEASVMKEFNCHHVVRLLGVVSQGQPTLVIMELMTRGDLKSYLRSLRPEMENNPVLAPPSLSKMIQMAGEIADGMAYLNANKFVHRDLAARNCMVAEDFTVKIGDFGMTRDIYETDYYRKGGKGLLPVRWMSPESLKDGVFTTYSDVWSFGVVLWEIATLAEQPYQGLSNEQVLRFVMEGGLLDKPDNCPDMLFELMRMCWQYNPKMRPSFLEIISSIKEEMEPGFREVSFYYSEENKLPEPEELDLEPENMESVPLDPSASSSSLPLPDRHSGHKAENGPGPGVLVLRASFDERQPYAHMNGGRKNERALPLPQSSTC

In the case of `COc1cc2nccc(Oc3ccc(NC(=O)Nc4cc(C)on4)c(Cl)c3)c2cc1OC` [TIVOZANIB], the CL/F [1] is reported as 2.07 mL/min/kg, the inhibition (HUVEC) is reported as “Active” and the half-life [2] is reported as 7.78 h. The half-life [3] was 9.25 h, the CL/F [4] was 2.2 mL/min/kg and the IC50 [5] was over 1000 nM. For the same molecule, the IC50 [6] was […], the Cmax [7] was 2820 ng/mL and the inhibition in vivo at 1 mg/kg (ZR-75-1 [8]) was 94.3%. For the same molecule, the Activity (Calu-6 [9]) was 65.8 um, the inhibition [10] was “inactive” and the Activity (Calu-6 [11]) was 29.6%. For the same molecule, the Activity (Calu-6 [12]) was 30.3%, the inhibition in vivo at 1 mg/kg (SK-OV-3) was 99.2% and the IC50 [13] was over 1000 nM. It also gave an inhibition in vivo at 0.2 mg/kg (ZR-75-1 [14]) of 77.2%, an Activity (A549) of 15.7% and a Tmax [15] of 3.5 h. For the same molecule, the Cmax [16] was 21.6 ng/mL, the Activity (Calu-6 [17]) was “Active” and the inhibition in vivo at 0.2 mg/kg (PC-3) was 73.6%. The AUC(0-inf) [18] was 1640 ng·h/mL, the Tmax [19] was 2.63 h and the Activity (Calu-6 [20]) was 42.5%.
